NR2E3 ag-1: activates human photoreceptor nuclear receptor NR2E3; AID 2300; inhibition of corepressor binding, % at 4.78 µM; GST-NR2E3/biotin-RetCOR TR-FRET, 1536-well; hit rate 0.12% among 320,000;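 active = percent inhibition above the cutoff of mean plus 3 SD of all tested compounds, set per screening campaign, cut at about 20% in these data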;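 note: 0% = DMSO wells and 100% = biotin wells as full block of FRET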
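Test system – NR2E3–RetCOR corepressor complex · Quantity – NR2E3 fusion 1.35 nM · Buffer or medium – Tris pH 7.5 · Incubation – Compound–protein incubation for 5 h at 4 °C · Technique – TR-FRET, Eu(K)-anti-GST donor, streptavidin-D2 acceptor, ex 340, em 617/671 nm · Evaluation – percent inhibition of 671/617 nm emission ratio versus biotin and DMSO controls · Plate – 1536-well format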
ADAM17 inh: inhibitors of human ADAM17; recombinant ADAM17, EDANS/DABCYL FRET peptide cleavage; hit rate 0.83% among 370,000; AID 720648; inhibition, % at 6.95 µM;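 active = inhibition above the mean of compounds lying between control limits plus 3 SD, set per campaign, cut at about 8.5% in these data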;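 note: 0% = DMSO-only wells as the low control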
KLK7 zymogen act: activates the human kallikrein-7 zymogen; hit rate 0.9% among 370,000; activation, % at 7 µM; P49862; purified proKLK7, EDANS-DABCYL substrate fluorescence; 100% is mature enzyme control, 0% vehicle;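 active = activation above the mean of all tested compounds plus 3 SD, computed per campaign excluding outliers beyond control limits, cut at about 13% in these data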
Target sequence (P49862 whole entry, looked up): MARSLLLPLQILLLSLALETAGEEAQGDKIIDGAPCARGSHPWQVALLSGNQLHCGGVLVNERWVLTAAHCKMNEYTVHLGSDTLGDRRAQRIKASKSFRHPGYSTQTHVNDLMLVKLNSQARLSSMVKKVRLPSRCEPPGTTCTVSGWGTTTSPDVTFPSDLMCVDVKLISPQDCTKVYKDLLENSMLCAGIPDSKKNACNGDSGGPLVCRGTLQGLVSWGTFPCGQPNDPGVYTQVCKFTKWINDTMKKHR
NR2E3 ag-2: agonists of human NR2E3 nuclear receptor. hit rate 0.35% among 360,000. CHO-S Gal4-NCOR/VP16-NR2E3 two-hybrid, luciferase. Q9Y5X4. AID 602229. inhibition of corepressor binding, % at 3.98 µM;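 active = inhibition above the mean of all tested compounds plus 3 SD, cut at about 70% in these data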;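 note: 0% = DMSO with NR2E3 transfected cells and 100% = cells lacking NR2E3 construct; higher means lower luciferase signal from less NR2E3 corepressor binding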
ADAM10 inh: inhibits human ADAM10 | recombinant ADAM10, EDANS/DABCYL FRET peptide cleavage, 3 h | AID 720582 | hit rate 0.62% among 370,000 | O14672 | inhibition, % at 7 µM;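 active = inhibition above a per-campaign cutoff equal to the mean of compounds falling between control-based bounds plus 3 SD, cut at about 20% in these data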;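 note: 0% = DMSO wells while the 100% control is not disclosed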
GASC-1 inh: blocks human GASC-1 demethylase activity. AID 2099. hit rate 0.069% among 330,000. Q9H3R0. GST-JMJD2C(1-420) H3K9me3 demethylation, DELFIA europium. inhibition, % at 2.35 µM;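 active = more than half of a compound's replicate wells show inhibition beyond 50%, single wells judged on their own value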;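 note: signal counts dimethyl H3K9 product captured on neutravidin plate; 0% = median of DMSO wells and 100% = 0.3 times that DMSO median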
Target sequence (Q9H3R0 1-420 limits assumed): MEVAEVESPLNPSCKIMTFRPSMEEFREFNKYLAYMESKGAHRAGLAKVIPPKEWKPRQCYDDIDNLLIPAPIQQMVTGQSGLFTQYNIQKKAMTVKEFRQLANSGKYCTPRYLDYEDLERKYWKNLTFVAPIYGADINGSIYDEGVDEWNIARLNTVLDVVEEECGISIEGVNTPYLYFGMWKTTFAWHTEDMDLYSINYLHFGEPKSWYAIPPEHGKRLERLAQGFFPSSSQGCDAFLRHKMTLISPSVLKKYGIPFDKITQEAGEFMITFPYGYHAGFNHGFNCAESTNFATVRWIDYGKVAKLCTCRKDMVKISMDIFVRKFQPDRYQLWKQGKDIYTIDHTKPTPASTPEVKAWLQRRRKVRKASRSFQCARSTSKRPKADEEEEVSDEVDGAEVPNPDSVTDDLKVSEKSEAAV
NR2E3 ag conf: confirmation of human NR2E3 agonists. shares compounds with NR2E3 ag-2. CHO-S mammalian two-hybrid NR2E3-NCOR, luciferase luminescence. inhibition, % at 3.98 µM. hit rate 51% among 2,300;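 active = average inhibition above a cutoff equal to the mean inhibition of all tested compounds plus one SD, cut at about 70% in these data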;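 note: 0% = DMSO in NR2E3 cells and 100% = DMSO in cells lacking NR2E3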
VP16 counter: counter-screen for NR2E3 agonists: GAL4-VP16 reporter inhibitors; AID 624379; shares compounds with NR2E3 ag-2; hit rate 29% among 2,300; inhibition, % at 3.98 µM; CHO-S GAL4-VP16 luciferase reporter, luminescence;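 active = mean inhibition above a cutoff equal to the average over all tested compounds plus one standard deviation, cut at about 70% in these data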;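 note: luciferase from a UAS reporter driven by GAL4-VP16 transactivation; 0% = DMSO with VP16-transfected cells and 100% = DMSO with cells lacking VP16; higher means less reporter light so more repression of VP16 activity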
* hit, by the source's call; i = inactive; ? = inconclusive; / = no result shown. Rows were chosen to be rich in hits. Some 2.5% of all compounds tested hit in one or more screens of this group.

SMILES	NR2E3 ag-1	ADAM17 inh	KLK7 zymogen act	NR2E3 ag-2	ADAM10 inh	GASC-1 inh	NR2E3 ag conf	VP16 counter
O=C(Nc1ccc2c(c1)OCCO2)Nc1ccc2c(c1)OCO2	6.2	-0.7	1.0	-155.4	-2.3	-5.5	/	/
COc1ccc(C(CCOC(=O)Oc2ccccc2)c2cc(OC)c(OC)c(OC)c2)cc1 (stereo unspecified)	/	2.5	-0.1	/	10.6	/	/	/
CC(C)c1cc(C(=O)NC2CCCc3c2cnn3-c2ccccc2F)no1 (stereo unspecified)	-0.4	0.2	1.0	59.8	-1.8	-0.1	47.2	52.5
COc1ccc(OCc2nc(-c3ccc(F)c(F)c3)cs2)cc1	-4.8	-0.9	0.3	22.0	-2.7	2.7	/	/
CC(=O)Nc1ccc(/C=N/NC(=S)NC(C)C)cc1	-1.8	-0.8	-0.7	2.7	1.1	30.3	/	/
OC(COc1cccc2ccccc12)CN1CCN(c2ccccc2Cl)CC1 (stereo unspecified)	1.5	8.4	0.4	-14.0	16.6	-1.7	/	/
COc1cccc(NC(=O)[C@H](C)NC(=O)N2CCn3c2nc2ccccc23)c1	-2.0	-4.5	0.2	-21.8	2.1	0.2	/	/
O=C(CCCN1C(=O)/C(=C/c2ccccc2Cl)SC1=S)NNC(=O)c1ccncc1	4.2	-5.1	0.5	56.0	3.6	7.9	-44.8	54.1
O=C1NC(Cc2c[nH]c3ccccc23)C(=O)N1Cc1ccc(CN2C(=O)NC(Cc3c[nH]c4ccccc34)C2=O)cc1 (stereo unspecified)	1.6	0.5	-0.5	-0.9	5.6	7.7	/	/
O=C1c2ccccc2C(=O)c2[nH]c(=O)[nH]c21	-4.2	-6.4	-0.2	67.8	-1.6	-0.3	75.3*	31.8
O=C(CCCN1C(=O)/C(=C/c2ccccc2Cl)SC1=S)NCCCN1CCOCC1	2.1	0.7	-0.3	77.7*	-19.1	3.5	-18.3	63.0
CC(=O)c1c(C)[nH]c(C(=O)OCC(=O)Nc2ccc(Cl)cc2[N+](=O)[O-])c1C	-0.9	3.0	0.7	86.4*	-0.1	5.6	96.4*	89.4*
CN(C)c1ccc(C2Nc3ccccc3C(=O)N2CCCN2CCOCC2)cc1 (stereo unspecified)	1.9	-74.8	0.1	1.8	-183.6	3.8	/	/
CCN(Cc1cn(Cc2ccccc2)nn1)S(=O)(=O)c1ccccc1Br	/	-0.8	-0.1	/	4.2	/	/	/
COc1cccc(NS(=O)(=O)c2ccc3c(c2)NC(=O)C(C)S3)c1 (stereo unspecified)	-3.3	-2.2	0.2	57.8	8.1	-0.8	35.7	34.9
COc1cc(NC(=O)c2ccccc2)c(C)cc1NC(=O)CSc1nnc(-c2ccco2)n1Cc1ccco1	/	3.1	1.0	/	-0.1	/	/	/
CCOC(=O)[C@]12CCC=C1N(CCC1=CCCCC1)C(=O)[C@H](CC(=O)N1CCSCC1)C2	/	-2.4	1.4	-20.1	-1.4	/	/	/
CC(C)(C)c1ccc(-c2noc(CCC(=O)NCC3CCCO3)n2)cc1 (stereo unspecified)	2.5	-0.5	-0.7	83.0*	-3.7	13.6	72.6*	69.5
CCCCCCCCCn1c2c(c(=N)c3c1CCC3)CCCC2	/	/	/	95.2*	/	-2.7	98.5*	96.1*
Cc1nc2c(C)cccn2c1/C(O)=C1\C(=O)C(=O)N(CCN(C)C)C1c1ccccc1 (stereo unspecified)	0.8	-2.9	-0.9	-24.8	0.6	14.5	/	/
C=CCn1c(O)c(N=NC(=S)Nc2cccc(C)c2)c2ccccc21	-4.2	1.4	-0.3	79.8*	-5.1	i	27.6	42.3
Oc1ccc(CCNc2ncnc3ccc(Cl)cc23)cc1	1.0	-5.6	0.0	91.2*	-4.9	-8.9	93.0*	87.0*
CCOC(=O)c1cnc(-n2nc(C)cc2C)nc1NCc1ccccc1	3.6	-4.1	0.7	93.5*	-11.1	?	14.2	-0.4
Cc1ccc(Cc2c(-c3ccc(C)cc3)nc3c(Cl)cc(C(F)(F)F)cn23)cc1	/	/	/	60.5	/	/	-6.5	10.4
CCCCCCCCN1C(=O)[C@@H](CC(=O)N2CCN(C(=O)c3ccco3)CC2)C[C@@]2(C(=O)OC)C1=C[C@H](COCc1ccccc1)O[C@@H]2C	/	-0.9	1.5	/	-3.9	/	/	/
SMILES	NR2E3 ag-1	ADAM17 inh	KLK7 zymogen act	NR2E3 ag-2	ADAM10 inh	GASC-1 inh	NR2E3 ag conf	VP16 counter
COc1ccc(NC(=O)C(C)N2c3cccc4cccc(c34)S2(=O)=O)cc1OC (stereo unspecified)	1.0	-1.7	0.0	62.9	-11.8	-6.4	65.5	47.9
CCc1cccc(NS(=O)(=O)c2ccc3c(c2)NC(=O)C(C)S3)c1 (stereo unspecified)	2.4	2.9	-0.9	48.4	7.3	-9.8	65.7	56.6
Cc1c(CN(C)C(=O)c2sc3cc(Cl)ccc3c2Cl)cnn1C	0.0	1.4	1.0	48.3	2.1	16.6	72.4*	65.7
COc1ccccc1C(=O)c1cc2ccc(O)cc2oc1=O	0.5	-9.1	-0.1	-4.5	-16.2	1.9	/	/
O=C(O)Cn1nnc(COc2ccccc2)n1	0.9	-1.1	-0.3	-29.5	-2.1	-20.3	/	/
Nc1ncnc2c1ccn2[C@H]1CN(Cc2ccc(Cl)cc2)C[C@@H](CO)O1	/	-1.5	0.1	-6.5	0.6	/	/	/
CC(=O)N1CCN(c2ccccc2NC(=O)c2ccco2)CC1	-1.3	-1.9	0.4	-15.4	-0.6	5.2	/	/
O=C(Cc1ccc(Cl)cc1Cl)Nc1ccncc1Cl	0.6	1.7	0.5	98.0*	-2.2	4.4	87.1*	78.2*
O=C(CSc1nnc(Cn2nnc3ccccc32)o1)N(Cc1ccc(F)cc1)c1ccccc1	-2.6	-1.3	0.6	78.6*	11.5	17.2	88.4*	73.7*
COc1ccc(S(=O)(=O)N2CCCCC2)cc1NC(=S)Nc1cccc(Cl)c1C	-0.7	0.3	-0.4	80.5*	4.5	-7.2	88.8*	-21.8
Cc1ccccc1NC(=O)c1cccc2nc3ccccc3nc12	0.3	-2.9	-0.4	80.3*	-3.1	-3.3	96.4*	67.0
CC(=NNC(=S)N1CCCC1)c1ccccn1	/	-4.9	0.6	86.5*	-10.1	/	-2.5	8.3
FC(F)(F)c1cnc(NNC(=S)Nc2ccccc2Cl)c(Cl)c1	6.4	6.3	-0.2	52.5	17.2	-3.2	65.6	65.9
C=CCC1(CC=C)CCCN1C(=O)c1cc(COc2ccc(C)nc2)on1	0.3	0.3	0.7	98.9*	3.2	-3.3	97.1*	79.7*
COc1ccc(N2CCN(C(=O)CCNC(=O)c3ccc(C(C)(C)C)cc3)CC2)cc1	-6.0	0.4	0.3	-17.6	0.9	3.9	/	/
CCOC(=O)Cn1c(=O)c(-c2ccccc2N)nc2ccccc21	-0.1	-2.3	0.1	-6.6	-8.1	25.0	/	/
COc1cc(CNCc2c[nH]c3ccccc23)cc(OC)c1	-3.0	-4.4	0.5	-23.6	-0.8	-7.9	/	/
Cc1nc(SCC(=O)N2CCC(Cc3ccccc3)CC2)[nH]c(=O)c1C	2.5	0.5	0.2	7.1	5.8	9.4	/	/
O=C1NC(=S)S/C1=C\c1cc(Cl)cc(Cl)c1O	/	-1.0	-0.5	65.5	-11.7	/	73.0*	60.1
O=C(CCCN1C(=O)/C(=C/c2ccc3c(c2)OCO3)SC1=S)Nc1ccc(C(=O)O)cc1	2.1	-1.2	-0.2	51.3	-1.8	3.0	33.7	63.8
COC1=C(C)C(=O)C2=C(C1=O)C1C3CC4=C(C(=O)C(OC)=C(C)C4=O)C(CNC(=O)C(C)=O)N3C(C#N)C(C2)N1C (stereo unspecified)	/	-4.7	0.1	102.2*	-12.3	/	99.6*	95.2*

Compound activity deposited in PubChem BioAssay by several laboratories.
